Compound activity (PubChem)
MT1-MMP act inh: blockers of MT1-MMP proenzyme processing, primary screen, HT1080 RFP-PRO-GFP cells, GFP/RFP fluorescence | Matrix metalloproteinase-14 (Homo sapiens), P50281 | GFP/RFP ratio fluorescence, overnight; percent of plate control window, DMSO zero | GFP/RFP ratio change, % at 20 µM | 360,000 tested, 0.061% active;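 active = GFP/RFP ratio change of at least 30% with cell ATP level not reduced by more than half and red fluorescence within 50% of control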
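Compound: 20 µM single dose, 1% DMSO / System: HT1080 RFP-PRO-GFP cells / Controls: DMSO and RFP-L50D-GFP cell wells / Read-out basis: GFP/RFP fluorescence ratio / Schedule: overnight compound exposure at 37 °C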
SKN-1 block: suppressors of acrylamide-induced Pgst-4::GFP reporter in worms, primary screen, SKN-1 inhibitor project, whole organism, uHTS, GFP/RFP fluorescence ratio, strain VP596. C. elegans VP596 Pgst-4::GFP/RFP ratio, 24 h. inhibition, % at 21.8 µM. 360,000 tested, 0.49% active. AID 624304, 2012;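 active = interference check ratio from 0.5 to 1.5 plus GFP to RFP signal ratio inhibition reaching or exceeding a fixed threshold, cut at about 30% in these data, passing the limit was not always enough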
ADAM17 inh: ADAM17 inhibitors, primary screen, biochemical, QFRET; inhibition, % at 6.95 µM; 370,000 tested, 0.83% active; AID 720648, 2013; recombinant ADAM17, EDANS/DABCYL FRET peptide cleavage;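 active = inhibition above the mean of compounds lying between control limits plus 3 SD, set per campaign, cut at about 8.5% in these data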;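 note: 0% = DMSO-only wells as the low control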
MPTP block: mitochondrial permeability transition pore inhibitors, primary screen, biochemical, isolated mouse mitochondria, absorbance; 360,000 tested, 1.4% active; inhibition, % at 10 µM; Ca2+ swelling absorbance, 30 min;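 active = inhibition of 50% or more, scaled per plate between neutral and stimulator controls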;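 note: 0% = DMSO wells given calcium and 100% = 1 mM EGTA wells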
GRIN3A LBD mod: binders of NR3A ligand-binding domain, primary screen, biophysical, differential scanning fluorimetry, uHTS. Tm shift relative to glycine control, % at 25 µM. Glutamate receptor ionotropic, NMDA 3A (GRIN3A) ligand-binding domain. AID 1259313, 2017. 340,000 tested, 2.5% active. NR3A LBD differential scanning fluorimetry, Tm shift; 0% = protein alone, 100% = glycine-bound protein;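 active = melting temperature shift of at least 10% of the positive control shift, at one fixed dose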
ADAM10 inh: human ADAM10 inhibitors, primary screen, biochemical, QFRET, HTS. Disintegrin and metalloproteinase domain-containing protein 10 (Homo sapiens), O14672. recombinant ADAM10, EDANS/DABCYL FRET peptide cleavage, 3 h. inhibition, % at 7 µM. 370,000 tested, 0.62% active. AID 720582, 2013;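 active = inhibition above a per-campaign cutoff equal to the mean of compounds falling between control-based bounds plus 3 SD, cut at about 20% in these data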;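 note: 0% = DMSO wells while the 100% control is not disclosed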
Target sequence (O14672 214-748 limits assumed): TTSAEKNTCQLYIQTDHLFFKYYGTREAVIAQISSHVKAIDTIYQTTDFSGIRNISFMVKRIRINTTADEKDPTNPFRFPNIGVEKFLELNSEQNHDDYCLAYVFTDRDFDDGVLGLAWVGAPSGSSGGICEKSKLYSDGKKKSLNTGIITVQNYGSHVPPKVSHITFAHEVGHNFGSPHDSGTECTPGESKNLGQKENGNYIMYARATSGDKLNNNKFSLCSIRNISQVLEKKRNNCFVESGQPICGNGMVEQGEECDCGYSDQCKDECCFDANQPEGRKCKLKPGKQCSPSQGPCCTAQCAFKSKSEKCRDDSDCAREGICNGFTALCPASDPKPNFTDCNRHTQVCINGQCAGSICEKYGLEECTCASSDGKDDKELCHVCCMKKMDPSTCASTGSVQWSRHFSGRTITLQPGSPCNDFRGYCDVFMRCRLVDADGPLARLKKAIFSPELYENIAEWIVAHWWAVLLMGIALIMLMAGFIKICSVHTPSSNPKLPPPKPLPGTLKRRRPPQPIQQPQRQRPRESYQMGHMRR
MPTP counter: fluorescence retest of MPTP screen hits in isolated mitochondria, single concentration; shares compounds with MPTP block; membrane potential, Rhodamine 123 fluorescence; inhibition, % at 10 µM; 5,000 tested, 78% active; AID 624504, 2012; in the data active = inhibition above about 22%;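 note: 0% = DMSO vehicle and 100% = positive control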
MPTP abs DR: mitochondrial permeability transition pore inhibitors, dose response, biochemical, absorbance, uHTS hits; shares compounds with MPTP block; isolated mitochondria swelling; IC50, µM; 780 tested, 58% active; AID 651561, 2012; in the data active = IC50 below about 20 µM
MPTP cs DR: fluorescent counter-screen in isolated mitochondria, dose response, counter-screen for MPTP inhibitor project, biochemical, fluorescence, uHTS hits. shares compounds with MPTP block. isolated mitochondria counterscreen, fluorescence read-out. IC50, µM. 780 tested, 49% active. AID 651564, 2012; in the data active = IC50 below about 80 µM
Starred values were filed as active, the others as inactive; i = inactive; / = no result given. Rows were chosen to be rich in hits. Some 4.7% of all compounds tested hit in one or more screens of this group.

SMILES	MT1-MMP act inh	SKN-1 block	ADAM17 inh	MPTP block	GRIN3A LBD mod	ADAM10 inh	MPTP counter	others
CC(=O)N1CCc2cc(Br)c(S(=O)(=O)CCC(=O)N3CCN(c4ccccn4)CC3)cc21	/	/	5	/	/	-1	/
COc1ccc(NC(=O)c2ccc3nc[nH]c3c2)cc1	0	-10	1	0	5	-12	/
Cc1ccc(C(=O)NC(=S)Nc2ccc3c(c2)OCCO3)c(C)c1	2	-1	1	-6	-1	16	/
O=C1c2cc(Cl)ccc2-c2c(O)cc(Cl)cc21	-5	-1	2	99*	14*	-3	78*
COc1ccc(CNc2ccc([N+](=O)[O-])cn2)cc1	9	33	-2	0	-3	-8	/
CN(C)c1ccnc2sc(C(=O)NCc3ccccc3)c(N)c12	0	18	-21	-1	1	-41	/
CCCCC(CC)C(=O)Nc1ncc([N+](=O)[O-])s1 (configuration not stated)	-18	0	5	98*	-13	10	100*
C/C(Cc1ccccc1)=N\NC(=O)CNC(=O)c1cccc(F)c1	0	-1	-6	-1	2	0	/
CC(=O)NC(=S)Nc1sc2c(c1C#N)CCCCC2	2	1	0	84*	-3	-9	77*
OCC1CCN(Cc2cn(Cc3ccccc3)nc2-c2cc3ccccc3o2)CC1	1	2	1	52*	-1	0	-20	MPTP abs DR=18*;MPTP cs DR=>80
COC(=O)c1ccc(NC(=S)NC(=O)C2CCC2)cc1	0	-25	-1	1	-1	-3	/
COc1ccccc1-c1ncn(Cc2cccc(-c3ccccc3)c2)c1-c1ccco1	-6	7	7	-1	/	6	/
Cc1cccc(C(=O)NC(=S)NNC(=O)c2ccc(Cl)cc2)c1	3	15	4	95*	-9	13	19
Cn1c(SCC(=O)Nc2cccc(C(=O)O)c2)nnc1-c1cc2cc(Br)ccc2o1	1	-8	-6	0	-4	-3	/
CCCCn1c(CCn2nc(C)c(Br)c2C)n[nH]c1=S	6	9	4	-3	2	8	/
COc1ccc(N=c2cc(-c3ccc(O)cc3)oc3ccccc23)cc1	-20	12	0	68*	-1	1	73*
Oc1ccc(-c2n[nH]c(C(F)(F)F)c2-c2ccccc2)c(O)c1	/	21	5	84*	2	12	76*
CC(=O)c1cccc(NC(=S)NCCC2=CCCCC2)c1	-10	4	2	6	-5	5	/
O=C(N/N=C/c1ccccc1)c1[nH]c2ccc(Br)cc2c1-c1ccccc1	5	0	5	86*	27*	-2	90*
COn1c(=S)[nH]c2ccccc2c1=O	-2	8	-2	0	1	12	/
Cc1ccc(NC(=O)Nc2nnc(-c3ccncc3)s2)cc1C	-17	1	-3	87*	9	2	79*
Cc1ccccc1-n1nc2c(c1NC(=O)c1cccc(F)c1)CS(=O)C2 (configuration not stated)	-1	6	-3	-1	2	-8	/
O=C(CC1SC(=Nc2cccc3ccccc23)N(Cc2ccccn2)C1=O)Nc1ccccc1Br (configuration not stated)	-10	15	-2	-5	-2	-4	/
C/C(=N\OC(=O)Nc1ccc(Cl)cc1)c1ncc(C(F)(F)F)cc1N1CCOCC1	3	7	-4	99*	3	-16	94*
CC/C(=C(\c1ccc(O)cc1)c1ccc(OCCN(C)C)cc1)c1ccccc1	-4	24	1	103*	-1	5	-11
SMILES	MT1-MMP act inh	SKN-1 block	ADAM17 inh	MPTP block	GRIN3A LBD mod	ADAM10 inh	MPTP counter	others
CCCC(=O)Nc1ccc(-c2ccc(NC(=O)CCC)cc2)cc1	-3	6	-1	-1	-6	-3	/
O=C(Nc1ccc(Cl)c(Cl)c1)O/N=C/c1ccncc1	0	-6	2	104*	29*	-8	78*
CCOC(=O)c1ccc(NC(=S)N2CCC(O)CC2)cc1	-2	3	-2	1	-1	0	/
COC(=O)c1[nH]c(C)c(/C(O)=C2\C(=O)C(=O)N(CCN(C)C)C2c2cccs2)c1C (configuration not stated)	0	11	-1	1	5	6	/
CN(C)c1nc2c(c(=O)[nH]c(=O)n2C)n1CCCc1ccccc1	0	-10	-2	1	0	1	/
Cc1nn(Cc2noc(C(=O)NC3CCC(C)CC3)n2)c(C)c1Br (configuration not stated)	-1	20	-1	59*	1	3	58*
O=C(Nc1ccc2c(c1)OCO2)NC1(C(F)(F)F)Oc2ccccc2O1	-13	-11	-13	55*	1	-24	60*
COC(=O)c1cccc(NC(=O)c2ccccc2)c1	2	9	-4	1	-1	-5	/
Cc1cccc(S(=O)(=O)Nc2nc3ccccc3nc2Nc2ccc3c(c2)OCO3)c1	1	9	-1	97*	21*	-6	65*
COc1ccc(-c2nn(-c3ccccc3)cc2C(=O)Nc2ccc(C(=O)O)cc2)cc1	-4	-13	-2	0	-8	7	/
CN(Cc1ccccc1)CC(O)COc1ccc(CNCc2ccc(Cl)s2)cc1 (configuration not stated)	4	6	0	91*	-1	5	-6	MPTP abs DR=8*;MPTP cs DR=36*
